Assay outcomes (PubChem BioAssay)
Rows were chosen to be rich in hits. Some 3.7% of all compounds tested hit in one or more screens of this group.
KCNQ1 inh: human KCNQ1 channel inhibition; P51787; AID 2642; B-score at 10 µM; 1.3% of 310,000 active; CHO-K1 KCNQ1, FluxOR thallium flux fluorescence; stronger effect = higher value;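 active means compounds whose thallium flux B-score, printed positive for inhibition, exceeds three library SD while starting fluorescence stays within three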;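 further: channel opened by potassium depolarization with thallium stimulus after 20 min compound exposure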
hERG protect: compounds protecting human hERG from proarrhythmic drug block; Q12809; CHO-hERG, FluxOR thallium flux, dofetilide IC70 present; 0.51% of 310,000 active; activation (rescue from dofetilide block), less the hit threshold, % at 10 µM;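 active means activation above the mean of controls blocked by dofetilide plus 5 SD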;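 further: thallium influx through hERG after potassium depolarization seen as dye fluorescence rise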
KCNK3 inh: human KCNK3 channel inhibition, primary screen. CHO-KCNK3 thallium flux, FluxOR fluorescence; stronger effect = lower value. B-score at 10 µM. 0.84% of 340,000 active. AID 602410;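 active means B-score under library mean minus 4 SD, starting fluorescence ratio at most library mean plus 5 SD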;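 further: more negative B-score means stronger inhibition of thallium flux through KCNK3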
KCNK9 block: human KCNK9 channel inhibition; B-score at 10 µM; Q9NPC2; 1.2% of 310,000 active; HEK293 KCNK9, FluxOR thallium flux fluorescence; stronger effect = lower value;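 active means ratio B-score over 3 SD below the library mean, with starting fluorescence within 5 SD of its mean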;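 further: negative B-score means less thallium flux so channel inhibition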
KCNQ1 act: potentiates or activates the human KCNQ1 potassium channel; 0.35% of 310,000 active; B-score at 10 µM; P51787; CHO-K1 KCNQ1, thallium flux FluxOR fluorescence; stronger effect = higher value;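 active means fluorescence ratio B-score, a plate-corrected score, at least three library SD, with initial intensity B-score within 5 SD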
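Schedule – 37 °C overnight plating, 90-min dark dye load, 20-min compound pretreatment · System – stable KCNQ1 CHO-K1 line · Probe or stimulus – thallium- and potassium-containing depolarizing buffer · Measured by – kinetic FluxOR fluorescence, 10 s baseline plus 110 s post-stimulus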
Kir21 inh: inhibitors of mouse Kir2.1 inward-rectifier potassium channel | HEK293-Kir2.1, FluxOR thallium flux fluorescence; stronger effect = lower value | 0.85% of 310,000 active | B-score at 10 µM;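 active means fluorescence ratio B-score at or below minus 3 SD of library scores, with starting-brightness B-score within 2 SD, cut at about -4.2 in these data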;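 further: channel flux triggered by added potassium and thallium sulfate stimulus; B-score of peak minus minimum fluorescence over baseline after thallium stimulus; more negative B-score means stronger Kir2.1 block with less thallium influx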
The depositor's hits bear a star; i = inactive; . = no result shown.

SMILES	KCNQ1 inh	hERG protect	KCNK3 inh	KCNK9 block	KCNQ1 act	Kir21 inh
Cc1ccc(Cl)c(OCC(=O)NCC(c2cccs2)N2CCOCC2)c1 (stereo not drawn)	i	-14	i	i	i	-7.8*
Cc1nc(SC(C)C(=O)c2c(N)n(C)c(=O)n(C)c2=O)c2c(C)c(C)sc2n1 (stereo not drawn)	i	-6	i	i	14*	-1.5
O=[N+]([O-])c1cc(-c2nnc(Nc3ccccc3)c3ccccc23)ccc1N1CCOCC1	i	-3	i	i	i	1
O=S(=O)(NC1CCCCC1Oc1ccccc1)c1ccccc1 (stereo not drawn)	i	-13	i	i	i	-5.4*
O=C(N/N=C\c1cccc(F)c1)c1ccc(Cn2cc(Br)c([N+](=O)[O-])n2)o1	i	-8	i	i	i	0.48
CCOc1cc(N2CCOCC2)c(OCC)cc1NC(=O)COc1cccc(CC)c1	.	.	i	.	.	.
Cc1ccc(C(=O)NNC(=O)CCCCC(=O)NNC(=O)c2ccc(C)cc2)cc1	i	-1	i	i	9*	1.4
CCCCNC(=O)/C(C#N)=c1\s/c(=C\c2ccccc2OC(F)F)c(=O)n1CCCOC	7*	-9	i	i	i	-1.1
CC(C)OCCCN(C)C1CCN(S(=O)(=O)c2ccc(-c3ccc(=O)[nH]n3)s2)CC1	i	-3	i	i	i	0.07
CC(=O)CC1OC(=O)C(Br)=C1NCc1ccccc1 (stereo not drawn)	6*	-7	i	i	i	-3.6
COCCOC(=O)/C(=C/c1ccc(OC(=O)c2ccccc2)cc1)C(C)=O	i	-20	i	i	13*	-14*
O=C1c2ccccc2NC(c2ccccc2O)N1O (stereo not drawn)	i	-5	i	i	8*	-2
Cc1ccc(C(C)C)c(OCCCN2C(=O)NC(C)(C)C2=O)c1	i	-15	i	i	i	-2.5
O=[N+]([O-])/C=C\c1ccc(N2CCCC2)c(F)c1	i	-13	-9.6*	i	i	-1.4
CN(C(=O)c1cccc(NC(=O)Cc2ccc(NC(=O)C3CCN(C(=O)C4CC4)CC3)cc2)c1)C1CC1	.	.	i	.	.	.
CN(CC(=O)Nc1cccc(F)c1)C(=O)CSc1nc2ccccc2s1	i	-12	i	i	i	-0.49
COc1cc([N+](=O)[O-])ccc1NC(=S)Nc1cc(C(=O)OC(C)C)cc(C(=O)OC(C)C)c1	6*	-11	i	i	i	0.19
Cc1ccc(NC(=O)CSC(N)=O)cc1Cl	i	-5	i	-13*	i	-3.3
COc1ccc(S(=O)(=O)N2CCN(CC(=O)c3ccc(O)c(O)c3)CC2)cc1	i	-6	i	i	i	-0.89
CCc1cccc(CC)c1NC(=O)COC(=O)C1(c2ccc(Cl)cc2)CCCC1	i	-12	i	-7.1*	i	-0.02
CCn1cc(C(=O)N[C@@H](CCSC)C(=O)NCCCOC)c(=O)c2cc3c(cc21)OCO3	i	-5	i	i	i	0.87
CN(Cc1ccccc1)C(=O)CSc1n[nH]c(N)n1	i	-9	i	i	i	0.05
Cc1sc2ncnc(NCC(O)c3ccc([N+](=O)[O-])cc3)c2c1C (stereo not drawn)	9*	-15	i	i	i	-1.3
O=C1CCCc2oc3c(cc(NS(=O)(=O)c4ccc5c6c(cccc46)C(=O)N5)c4ccccc43)c21	i	-26	i	i	i	-1.9
Cc1cc(OCC(=O)NCC(c2cccs2)N2CCOCC2)ccc1C(C)C (stereo not drawn)	i	-15	i	i	i	-1.9
SMILES	KCNQ1 inh	hERG protect	KCNK3 inh	KCNK9 block	KCNQ1 act	Kir21 inh
O=C(c1ccc(CSCc2ccccc2F)o1)N1CCN(c2ccc(N3CCOCC3)nn2)CC1	i	-15	i	i	i	-2.4
COc1cc(/C=N/NC(=O)Cn2nc([N+](=O)[O-])cc2C)cc(Br)c1OCc1ccccc1	i	-7	-9.9*	i	i	-2.3
CCOc1cc(CNCc2ccncc2)cc(Br)c1OCc1ccc(F)cc1	i	-23	i	i	i	-13*
CCCCc1c(C)nc2nc(SCc3ccc(Cl)cc3)[nH]n2c1=O	6*	-5	i	i	i	-2
Cn1nnnc1SCC(=O)N1c2ccccc2Sc2ccccc21	i	-3	i	i	i	-1.3
CC1CCCC(NC(=S)NC(=O)c2ccccc2Br)C1C (stereo not drawn)	i	7.2*	i	i	8*	0.62
